Measured values published in ChEMBL document CHEMBL3785002, “Lead optimization of the VU0486321 series of mGlu1 PAMs. Part 3. Engineering plasma stability by discovery and optimization of isoindolinone analogs” (Bioorg Med Chem Lett, 2016).
One block for each compound: values may come before it.

Experiments:
[1] = molecular target: T1, Metabotropic glutamate receptor 1 (Homo sapiens, UniProt Q13255); assay: Positive allosteric modulatory activity at human mGlu1 receptor expressed in wild type T-Rex293 cells assessed as increase in glutamate-induced calcium mobilization pre-incubated for 2.5 mins before glutamate stimulation for 1 min; assay type: functional, cell-based
Method in brief: (§1)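 Tetracycline-inducible human mGlu1 WT T-REx-293 cells were induced overnight with 50 ng/mL tetracycline in dialyzed-FBS medium. Cells were loaded with 1.15 μM Fluo-4 AM in HBSS/20 mM HEPES/2.5 mM probenecid for 45 min at 37 °C. Compounds (half-log series in DMSO) were added for 2.5 min, then an EC20 of glutamate for 1 min. Calcium flux was read on Flexstation; ECmax glutamate served as reference. n=3 in triplicate.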
Target sequence in this assay (Q13255 whole entry): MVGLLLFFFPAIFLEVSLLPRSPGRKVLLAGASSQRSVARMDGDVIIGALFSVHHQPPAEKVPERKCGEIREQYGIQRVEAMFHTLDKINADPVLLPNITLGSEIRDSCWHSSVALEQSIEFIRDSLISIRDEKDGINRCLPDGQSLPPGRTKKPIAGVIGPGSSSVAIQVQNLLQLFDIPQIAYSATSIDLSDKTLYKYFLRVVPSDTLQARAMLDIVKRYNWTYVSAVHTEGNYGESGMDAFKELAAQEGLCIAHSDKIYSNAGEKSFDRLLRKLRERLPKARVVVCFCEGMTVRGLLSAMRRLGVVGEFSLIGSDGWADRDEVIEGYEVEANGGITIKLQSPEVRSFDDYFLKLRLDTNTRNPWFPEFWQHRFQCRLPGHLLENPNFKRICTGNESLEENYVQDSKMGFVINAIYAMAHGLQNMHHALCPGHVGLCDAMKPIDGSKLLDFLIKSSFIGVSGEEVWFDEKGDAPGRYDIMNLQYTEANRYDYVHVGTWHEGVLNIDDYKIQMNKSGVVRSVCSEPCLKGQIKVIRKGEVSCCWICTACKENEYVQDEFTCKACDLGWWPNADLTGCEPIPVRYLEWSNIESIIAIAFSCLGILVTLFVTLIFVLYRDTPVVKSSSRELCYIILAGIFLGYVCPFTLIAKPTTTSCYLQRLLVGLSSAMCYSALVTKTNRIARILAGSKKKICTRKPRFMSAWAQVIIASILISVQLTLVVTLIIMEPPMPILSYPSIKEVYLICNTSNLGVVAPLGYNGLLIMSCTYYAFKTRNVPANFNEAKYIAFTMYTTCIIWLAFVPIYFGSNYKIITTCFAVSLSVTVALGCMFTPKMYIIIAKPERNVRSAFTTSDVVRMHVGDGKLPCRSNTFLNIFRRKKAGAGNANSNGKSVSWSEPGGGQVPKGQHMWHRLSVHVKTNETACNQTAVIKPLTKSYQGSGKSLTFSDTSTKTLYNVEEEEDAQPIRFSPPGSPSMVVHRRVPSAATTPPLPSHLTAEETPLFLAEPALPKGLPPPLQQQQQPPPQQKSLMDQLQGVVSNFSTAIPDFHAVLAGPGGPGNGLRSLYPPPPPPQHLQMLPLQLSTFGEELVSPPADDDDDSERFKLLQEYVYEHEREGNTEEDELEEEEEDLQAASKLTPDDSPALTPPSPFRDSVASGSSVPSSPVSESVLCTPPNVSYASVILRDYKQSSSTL

[2] = molecular target: T1, Metabotropic glutamate receptor 1; assay: Positive allosteric modulatory activity at human mGlu1 receptor expressed in wild type T-Rex293 cells assessed as increase in glutamate-induced calcium mobilization pre-incubated for 2.5 mins before glutamate stimulation for 1 min relative to glutamate alone; assay type: functional, cell-based; method in brief: as §1
Target sequence in this assay (Q13255 19-1194 limits assumed): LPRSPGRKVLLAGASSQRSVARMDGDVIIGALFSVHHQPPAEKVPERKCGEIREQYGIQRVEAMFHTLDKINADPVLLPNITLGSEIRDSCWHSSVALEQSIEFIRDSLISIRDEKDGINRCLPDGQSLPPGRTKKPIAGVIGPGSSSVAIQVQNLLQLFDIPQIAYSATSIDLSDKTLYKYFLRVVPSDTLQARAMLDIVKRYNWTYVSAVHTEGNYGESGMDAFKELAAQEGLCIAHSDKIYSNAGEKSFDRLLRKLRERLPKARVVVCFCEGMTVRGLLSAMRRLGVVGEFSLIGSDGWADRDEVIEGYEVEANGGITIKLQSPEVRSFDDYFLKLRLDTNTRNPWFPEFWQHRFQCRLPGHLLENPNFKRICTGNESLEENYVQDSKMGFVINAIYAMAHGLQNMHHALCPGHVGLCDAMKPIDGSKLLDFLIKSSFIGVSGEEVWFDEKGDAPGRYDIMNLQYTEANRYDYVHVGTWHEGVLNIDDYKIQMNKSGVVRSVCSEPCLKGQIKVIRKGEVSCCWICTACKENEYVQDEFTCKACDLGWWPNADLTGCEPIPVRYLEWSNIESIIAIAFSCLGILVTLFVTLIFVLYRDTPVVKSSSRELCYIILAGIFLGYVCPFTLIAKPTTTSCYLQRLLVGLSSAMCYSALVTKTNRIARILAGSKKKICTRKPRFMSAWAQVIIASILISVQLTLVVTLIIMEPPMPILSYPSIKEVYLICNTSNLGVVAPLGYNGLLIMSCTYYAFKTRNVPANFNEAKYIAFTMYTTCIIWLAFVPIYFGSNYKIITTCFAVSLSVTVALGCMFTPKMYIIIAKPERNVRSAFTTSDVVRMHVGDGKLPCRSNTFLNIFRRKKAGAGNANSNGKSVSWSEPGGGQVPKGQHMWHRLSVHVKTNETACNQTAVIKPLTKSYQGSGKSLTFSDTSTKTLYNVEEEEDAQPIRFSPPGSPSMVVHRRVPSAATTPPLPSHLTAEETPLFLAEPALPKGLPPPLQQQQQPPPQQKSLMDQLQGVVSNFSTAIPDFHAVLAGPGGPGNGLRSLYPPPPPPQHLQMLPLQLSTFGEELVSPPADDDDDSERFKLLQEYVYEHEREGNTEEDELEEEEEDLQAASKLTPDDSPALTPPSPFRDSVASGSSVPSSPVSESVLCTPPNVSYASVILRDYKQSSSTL

Plasma [3] = assay: Stability in human plasma; assay type: ADME, cell-free
Plasma [4] = assay: Stability in rat plasma; assay type: ADME, cell-free
[5] = Fraction unbound in rat plasma; assay type: ADME, cell-free
[6] = Fraction unbound in human plasma; assay type: ADME, cell-free
Liver microsome [7] = assay: Stability in rat liver microsomes; assay type: ADME
Liver microsome [8] = assay: Stability in human liver microsomes; assay type: ADME
T-Rex 293 = assay: Selectivity ratio of EC50 for human mGlu4 receptor expressed in wild type T-Rex 293 cells to EC50 for human mGlu1 receptor expressed in wild type T-Rex 293 cells; assay type: cell-based; conditions: T-Rex293
[9] = Intrinsic clearance in human; assay type: ADME, organism-based; conditions: in vivo
Cytochrome P450 1A2 = molecular target: T2, Cytochrome P450 1A2 (Homo sapiens, UniProt P05177); assay: Inhibition of CYP1A2 (unknown origin); assay type: ADME
T2 sequence (P05177 whole entry): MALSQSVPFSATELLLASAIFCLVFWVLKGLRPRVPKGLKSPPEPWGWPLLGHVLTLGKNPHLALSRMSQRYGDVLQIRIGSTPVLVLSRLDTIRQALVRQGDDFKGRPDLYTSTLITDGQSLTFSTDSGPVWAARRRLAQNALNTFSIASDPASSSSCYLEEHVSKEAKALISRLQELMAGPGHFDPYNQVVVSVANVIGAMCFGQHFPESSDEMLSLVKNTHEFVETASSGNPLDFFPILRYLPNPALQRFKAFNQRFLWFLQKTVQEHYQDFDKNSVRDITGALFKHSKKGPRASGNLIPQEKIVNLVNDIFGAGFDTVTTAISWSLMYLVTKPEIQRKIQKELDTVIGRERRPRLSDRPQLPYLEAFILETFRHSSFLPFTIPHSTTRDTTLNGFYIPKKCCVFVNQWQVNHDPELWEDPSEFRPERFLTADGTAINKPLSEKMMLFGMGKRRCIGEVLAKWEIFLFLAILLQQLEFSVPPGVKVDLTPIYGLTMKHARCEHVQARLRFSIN

[10] = Intrinsic clearance in rat; assay type: ADME, organism-based; conditions: in vivo
Cytochrome P450 2C9 = Cytochrome P450 2C9 (Homo sapiens, UniProt P11712); assay: Inhibition of CYP2C9 (unknown origin); assay type: ADME
Chain of Cytochrome P450 2C9 (P11712 whole entry): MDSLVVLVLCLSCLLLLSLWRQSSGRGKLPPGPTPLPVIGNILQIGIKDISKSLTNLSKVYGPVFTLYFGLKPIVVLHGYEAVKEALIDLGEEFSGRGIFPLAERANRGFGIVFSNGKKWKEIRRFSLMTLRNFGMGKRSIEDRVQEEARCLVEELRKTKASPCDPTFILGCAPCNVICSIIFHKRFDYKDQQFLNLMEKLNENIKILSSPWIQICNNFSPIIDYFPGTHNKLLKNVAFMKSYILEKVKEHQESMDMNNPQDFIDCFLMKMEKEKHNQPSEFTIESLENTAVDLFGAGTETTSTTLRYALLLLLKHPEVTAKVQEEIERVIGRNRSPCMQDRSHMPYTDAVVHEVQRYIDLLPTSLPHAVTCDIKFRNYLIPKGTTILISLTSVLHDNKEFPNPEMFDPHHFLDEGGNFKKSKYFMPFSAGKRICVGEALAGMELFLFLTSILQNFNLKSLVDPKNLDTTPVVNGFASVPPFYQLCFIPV

Cytochrome P450 3A4 = Cytochrome P450 3A4 (Homo sapiens, UniProt P08684); assay: Inhibition of […] (unknown origin); assay type: ADME
Chain of Cytochrome P450 3A4 (P08684 whole entry): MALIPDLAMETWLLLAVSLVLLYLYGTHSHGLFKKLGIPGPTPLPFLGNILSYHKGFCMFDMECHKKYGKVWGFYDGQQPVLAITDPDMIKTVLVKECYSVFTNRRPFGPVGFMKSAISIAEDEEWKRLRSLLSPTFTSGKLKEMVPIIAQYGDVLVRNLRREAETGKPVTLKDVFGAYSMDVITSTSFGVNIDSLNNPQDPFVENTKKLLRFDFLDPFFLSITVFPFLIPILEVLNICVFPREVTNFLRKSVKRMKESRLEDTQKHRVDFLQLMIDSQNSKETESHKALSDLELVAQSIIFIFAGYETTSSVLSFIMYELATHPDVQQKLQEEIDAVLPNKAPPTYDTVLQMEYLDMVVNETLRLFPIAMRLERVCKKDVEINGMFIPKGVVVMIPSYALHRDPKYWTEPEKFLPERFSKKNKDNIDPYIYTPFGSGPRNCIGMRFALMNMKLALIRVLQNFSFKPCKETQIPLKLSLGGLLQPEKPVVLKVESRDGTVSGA

Cytochrome P450 2D6 = Cytochrome P450 2D6 (Homo sapiens, UniProt P10635); assay: Inhibition of CYP2D6 (unknown origin); assay type: ADME
Chain of Cytochrome P450 2D6 (P10635 whole entry): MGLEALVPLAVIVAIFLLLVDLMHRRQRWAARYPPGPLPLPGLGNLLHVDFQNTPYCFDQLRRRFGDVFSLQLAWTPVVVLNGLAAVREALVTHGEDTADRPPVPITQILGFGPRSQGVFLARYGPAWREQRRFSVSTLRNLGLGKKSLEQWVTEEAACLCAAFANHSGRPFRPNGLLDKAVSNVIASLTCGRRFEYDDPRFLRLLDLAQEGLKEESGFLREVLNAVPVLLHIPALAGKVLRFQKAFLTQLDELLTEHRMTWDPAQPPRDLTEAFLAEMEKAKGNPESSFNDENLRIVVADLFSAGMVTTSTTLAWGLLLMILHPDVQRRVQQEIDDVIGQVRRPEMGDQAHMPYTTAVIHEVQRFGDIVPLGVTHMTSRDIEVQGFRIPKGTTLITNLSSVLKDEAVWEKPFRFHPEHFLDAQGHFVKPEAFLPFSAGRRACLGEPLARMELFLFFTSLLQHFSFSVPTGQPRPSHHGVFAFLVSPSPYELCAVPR

Rattus norvegicus [11] = species on record: Rattus norvegicus; assay: Half life in rat; assay type: ADME, organism-based; conditions: in vivo
[12] = molecular target: Metabotropic glutamate receptor 4 (Homo sapiens, UniProt Q14833); assay: Positive allosteric modulatory activity at human mGlu4 receptor expressed in wild type T-Rex293 cells assessed as increase in glutamate-induced calcium mobilization pre-incubated for 2.5 mins before glutamate stimulation for 1 min; assay type: functional, cell-based
Chain of Metabotropic glutamate receptor 4 (Q14833 whole entry): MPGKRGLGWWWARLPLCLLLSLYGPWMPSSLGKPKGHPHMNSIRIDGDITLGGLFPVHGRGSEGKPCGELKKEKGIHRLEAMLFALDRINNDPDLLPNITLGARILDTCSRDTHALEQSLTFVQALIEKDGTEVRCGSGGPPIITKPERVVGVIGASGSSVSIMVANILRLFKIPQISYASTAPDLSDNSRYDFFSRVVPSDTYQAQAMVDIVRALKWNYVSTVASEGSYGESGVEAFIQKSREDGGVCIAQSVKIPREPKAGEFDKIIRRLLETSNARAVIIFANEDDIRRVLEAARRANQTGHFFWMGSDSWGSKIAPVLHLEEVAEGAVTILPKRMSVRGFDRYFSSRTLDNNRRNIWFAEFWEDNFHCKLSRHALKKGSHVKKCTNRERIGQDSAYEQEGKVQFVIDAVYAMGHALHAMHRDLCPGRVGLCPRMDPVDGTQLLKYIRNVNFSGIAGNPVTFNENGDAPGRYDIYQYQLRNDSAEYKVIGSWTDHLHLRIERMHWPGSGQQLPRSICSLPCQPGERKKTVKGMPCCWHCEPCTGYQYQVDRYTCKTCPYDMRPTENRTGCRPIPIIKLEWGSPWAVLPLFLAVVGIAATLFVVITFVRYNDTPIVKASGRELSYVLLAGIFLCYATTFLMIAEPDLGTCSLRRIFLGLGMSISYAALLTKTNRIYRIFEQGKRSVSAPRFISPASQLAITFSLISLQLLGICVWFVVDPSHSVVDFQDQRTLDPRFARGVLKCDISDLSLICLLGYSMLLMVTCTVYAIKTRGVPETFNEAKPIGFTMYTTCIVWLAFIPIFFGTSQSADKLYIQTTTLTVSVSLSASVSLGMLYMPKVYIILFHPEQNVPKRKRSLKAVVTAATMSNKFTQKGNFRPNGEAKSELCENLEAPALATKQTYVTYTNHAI

[13] = Mean residence time in rat; assay type: ADME, organism-based; conditions: in vivo
[14] = Ratio of drug level in brain to plasma in rat; assay type: ADME
Rattus norvegicus [15] = species on record: Rattus norvegicus; assay: Volume of distribution in rat; assay type: ADME, organism-based; conditions: in vivo
[16] = Plasma protein binding in human; assay type: ADME, cell-free
Plasma [17] = assay: Drug uptake in rat plasma; assay type: ADME
Brain = assay: Drug uptake in rat brain; assay type: ADME, tissue-based; conditions: in vivo
[18] = Protein binding in rat brain; assay type: ADME, tissue-based; conditions: read-out: PB

Compound: Cc1ccoc1C(=O)Nc1ccc(N2Cc3c(Cl)cccc3C2=O)cc1F
EC50 ([1]; read-out: EC50): 1.26 µM | %max [2]: 86%

Compound: Cc1cccnc1C(=O)Nc1ccc(N2Cc3c(Cl)cccc3C2=O)c(Cl)c1
EC50 ([1]; read-out: EC50): 1.36 µM | EC50 ([1]; read-out: pEC50 (converted)): 1.45 µM | %max [2]: 97%

Compound: Cc1ccoc1C(=O)Nc1ccc(N2Cc3cc(Cl)ccc3C2=O)c(Cl)c1
EC50 ([1]; read-out: EC50): > 10 µM | fraction unbound [5]: < 0.01 | %max [2]: 58% | fraction unbound [6]: < 0.01

Compound: Cc1ccoc1C(=O)Nc1ccc(N2Cc3ccccc3C2=O)cc1
EC50 ([1]; read-out: EC50): 1.56 µM | %max [2]: 94%

Compound: Cc1ccoc1C(=O)Nc1ccc(N2Cc3c(F)cccc3C2=O)c(Cl)c1
EC50 ([1]; read-out: EC50): 0.878 µM | EC50 ([1]; read-out: pEC50 (converted)): 0.891 µM | fraction unbound [5]: < 0.01 | %max [2]: 82% | fraction unbound [6]: < 0.01

Compound: Cc1ccoc1C(=O)Nc1ccc(N2Cc3c(Cl)cccc3C2=O)c(Cl)c1Cl
EC50 ([1]; read-out: EC50): > 10 µM

Compound: O=C(Nc1ccc(N2Cc3cccc(Cl)c3C2=O)c(Cl)c1)c1ncccc1Cl
EC50 ([1]; read-out: EC50): > 10 µM | %max [2]: 51%

Compound: Cc1ccoc1C(=O)Nc1ccc(N2Cc3ccccc3C2=O)c(Cl)c1Cl
EC50 ([1]; read-out: EC50): > 10 µM

Compound: Cc1ccoc1C(=O)Nc1ccc(N2C(=O)c3ccccc3C2=O)cc1F
Ratio EC50 (T-Rex 293): > 793

Compound: Cc1ccoc1C(=O)Nc1ccc(N2Cc3cccnc3C2=O)c(Cl)c1
EC50 ([1]; read-out: EC50): > 10 µM | fraction unbound [5]: < 0.01 | fraction unbound [6]: < 0.01

Compound: Cc1ccoc1C(=O)Nc1ccc(N2Cc3c(C)cccc3C2=O)c(Cl)c1
EC50 ([1]; read-out: EC50): 1.07 µM | EC50 ([1]; read-out: pEC50 (converted)): 1.1 µM | fraction unbound [5]: < 0.01 | %max [2]: 89% | fraction unbound [6]: < 0.01

Compound: Cc1ccoc1C(=O)Nc1ccc(N2Cc3c(Cl)cccc3C2=O)cc1
EC50 ([1]; read-out: EC50): 0.245 µM | %max [2]: 99%

Compound: Cc1ccoc1C(=O)Nc1ccc(N2Cc3cccc(Cl)c3C2=O)c(Cl)c1Cl
EC50 ([1]; read-out: EC50): 6.52 µM | EC50 ([1]; read-out: pEC50 (converted)): 6.61 µM | %max [2]: 81%

Compound: O=C(Nc1ccc(N2Cc3c(Cl)cccc3C2=O)c(Cl)c1)c1ncccc1Cl
EC50 ([1]; read-out: EC50): 1.27 µM | %max [2]: 93%

Compound: Cc1ccoc1C(=O)Nc1ccc(N2Cc3c(Cl)cccc3C2=O)c(Cl)c1
t1/2 (Rattus norvegicus [11]): 1.55 h | EC50 [12]: > 10 µM | IC50 (Cytochrome P450 1A2): > 30 µM | MRT [13]: 5.03 h | EC50 ([1]; read-out: EC50): 0.211 µM | BPR [14]: 1.36 | IC50 (Cytochrome P450 2C9): > 30 µM | Vd (Rattus norvegicus [15]): 3.36 L/kg | PPB [16]: > 99% | IC50 (Cytochrome P450 3A4): > 30 µM | Cp/dose (Plasma [17]): 0.193 µM | Stability (Liver microsome [7]): Stable | Druguptake/dose (Brain): 269 nM | Stability (Liver microsome [8]): Stable | IC50 (Cytochrome P450 2D6): > 30 µM | %max [2]: 88% | fraction unbound [18]: < 0.01 | fraction unbound [6]: < 0.01

Compound: Cc1scnc1C(=O)Nc1ccc(N2Cc3c(Cl)cccc3C2=O)c(Cl)c1
EC50 ([1]; read-out: EC50): 0.954 µM | %max [2]: 66%

Compound: Cc1ccoc1C(=O)Nc1ccc(N2CCOc3ncccc32)c(Cl)c1
EC50 ([1]; read-out: EC50): 2.61 µM | %max [2]: 93%

Continued, values first:

EC50 ([1]; read-out: EC50): 1.76 µM | %max [2]: 95%
Compound: Cc1ccoc1C(=O)Nc1ccc(N2Cc3ccccc3C2)c(Cl)c1

EC50 ([1]; read-out: EC50): 1.29 µM | EC50 ([1]; read-out: pEC50 (converted)): 1.32 µM | Stability (Plasma [3]): Stable | Stability (Plasma [4]): Stable | %max [2]: 107%
Compound: Cc1ccoc1C(=O)Nc1ccc(N2C(=O)CCc3ccccc32)c(Cl)c1

EC50 ([1]; read-out: EC50): 0.781 µM | %max [2]: 94%
Compound: Cc1ccoc1C(=O)Nc1ccc(N2CCc3ccccc3C2=O)c(Cl)c1

EC50 ([1]; read-out: EC50): 3.72 µM | Stability (Liver microsome [7]): Stable | Stability (Liver microsome [8]): Stable | %max [2]: 91%
Compound: Cc1ccoc1C(=O)Nc1ccc(N2Cc3ccccc3C2=O)c(Cl)c1

EC50 ([1]; read-out: EC50): 0.391 µM | fraction unbound [5]: < 0.01 | %max [2]: 99% | fraction unbound [6]: < 0.01
Compound: Cc1ccoc1C(=O)Nc1ccc(N2Cc3c(Br)cccc3C2=O)c(Cl)c1

EC50 ([1]; read-out: EC50): > 10 µM
Compound: Cc1ccoc1C(=O)Nc1ccc(NC(=O)c2ccccc2)c(Cl)c1

CLhep predicted [9]: 0.81 L/h/kg | inhibition (INH) (Cytochrome P450 1A2; human): Not Active | CLhep predicted [10]: 3.24 L/h/kg | EC50 ([1]; read-out: EC50): 0.242 µM | EC50 ([1]; read-out: pEC50 (converted)): 0.224 µM | inhibition (INH) (Cytochrome P450 2C9; human): Not Active | Stability (Plasma [3]): Unstable | inhibition (INH) (Cytochrome P450 3A4; human): Not Active | Stability (Plasma [4]): Unstable | inhibition (INH) (Cytochrome P450 2D6; human): Not Active | %max [2]: 105%
Compound: Cc1ccoc1C(=O)Nc1ccc(N2C(=O)Cc3ccccc3C2=O)c(Cl)c1

EC50 ([1]; read-out: EC50): 3.5 µM | EC50 ([1]; read-out: pEC50 (converted)): 3.63 µM | %max [2]: 95%
Compound: Cc1ccoc1C(=O)Nc1ccc(N2C(=O)Cc3ccccc3CC2=O)c(Cl)c1

EC50 ([1]; read-out: EC50): 0.484 µM | fraction unbound [5]: < 0.01 | %max [2]: 108% | fraction unbound [6]: < 0.01
Compound: Cc1ccoc1C(=O)Nc1ccc(N2Cc3cccc(Cl)c3C2=O)c(Cl)c1
